Assay results reported in ChEMBL document CHEMBL2146382, “Cytotoxic and antineoplastic activity of timosaponin A-III for human colon cancer cells” (J Nat Prod, 2011).
Calls of active or inactive are those of the source. The rule behind the calls is not given here.

Experiments:
SW-620 = assay: Growth inhibition of human SW620 cells; format: functional, cell-based
In short: (§1)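 SRB assay: cells at 5 × 10^4 cells/mL were exposed to a concentration series for 3 days, fixed with 10% TCA and stained with sulforhodamine B. Survival was expressed as % of solvent-treated control and IC50 taken by nonlinear regression of % survival versus concentration. Media held 10% heat-inactivated FBS plus antibiotics: RPMI (HCT-15, HCT 116, HT-29), RPMI with 25 mM HEPES (SW480, SW620), DMEM (MRC-5, Hs68). Cultures were kept at 37 C, 5% CO2.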

HCT-15 [1] = assay: Cell cycle arrest in human HCT15 cells assessed as accumulation at sub-G1 phase at 20 uM after 12 hrs using propidium-iodide staining by flow-cytometry (reference value: 5.2 %); format: functional
HCT-15 [2] = assay: Induction of apoptosis in human HCT15 cells assessed as increase in caspase-9 expression after 12 to 24 hrs by Western blot analysis; format: functional, cell-based
In short: (§2)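 HCT-15 cells (RPMI, 10% heat-inactivated FBS, antibiotics-antimycotics, 37 C, 5% CO2) exposed to compound. Cells lysed, protein measured by BCA, 30-50 μg per lane resolved on 10% SDS-PAGE and electroblotted to PVDF. Membranes blocked 1 h in 5% nonfat milk/PBST, probed with primary antibodies overnight at 4 C, then HRP anti-mouse IgG 1:1500 for 3 h at room temperature. Detection by ECL; β-actin antibody available.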

HCT-15 [3] = assay: Growth inhibition of human HCT15 cells; format: functional, cell-based; in short: as §1
HCT-15 [4] = assay: Induction of apoptosis in human HCT15 cells assessed as increase in caspase-8 expression at 5 to 20 uM by Western blot analysis; format: functional, cell-based; in short: as §2
HCT-15 [5] = assay: Cell cycle arrest at G2/M phase in human HCT15 cells assessed as cyclin B1 down regulation at 5 to 20 uM after 12 to 24 hrs by Western blot analysis; format: functional, cell-based
In short: (§3)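 HCT-15 cells in RPMI/10% FBS exposed to test compound at various concentrations; lysates quantified by BCA, 30–50 μg protein run on 10% SDS-PAGE, transferred to PVDF, blocked 1 h in 5% milk/PBST, primary antibodies overnight at 4 °C, HRP anti-mouse IgG 1:1500 for 3 h at room temperature, ECL detection.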

HCT-15 [6] = assay: Induction of apoptosis in human HCT15 cells assessed as DNA fragmentation at 5 to 20 uM after 24 hrs by agarose-gel electrophoresis; format: functional, cell-based
In short: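 HCT-15 cells seeded 1 × 10^6 per 100 mm dish, after 24 h given fresh medium with compound (0–20 μM) for 24 h; lysed in 50 mM Tris-HCl pH 7.5/20 mM EDTA/1% NP-40, RNase A then proteinase K digestion, ethanol/ammonium acetate precipitation; 4 μg DNA on 2% agarose, SYBR Gold stain.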

HCT-15 [7] = assay: Cell cycle arrest at G0/G1 phase in human HCT15 cells assessed as decrease in CDK4 expression at 5 to 20 uM after 12 to 24 hrs by Western blot analysis; format: functional, cell-based; in short: as §3
HT-29 = assay: Growth inhibition of human HT-29 cells; format: functional, cell-based; in short: as §1
HCT-15 [8] = assay: Cell cycle arrest in human HCT15 cells assessed as increase in cyclin E expression at 5 to 20 uM after 12 to 24 hrs by Western blot analysis; format: functional, cell-based; in short: as §3
HCT-15 [9] = assay: Induction of apoptosis in human HCT15 cells assessed as suppression of procaspase-3 expression at 5 to 20 uM after 12 to 24 hrs by Western blot analysis; format: functional, cell-based; in short: as §2
HCT-15 [10] = assay: Induction of apoptosis in human HCT15 cells assessed as increase in caspase-8 expression after 12 to 24 hrs by Western blot analysis; format: functional, cell-based; in short: as §3
HCT-15 [11] = assay: Induction of apoptosis in human HCT15 cells assessed as change in Bax expression at 5 to 20 uM after 24 hrs by Western blot analysis; format: functional, cell-based; in short: as §3
HCT-116 = assay: Growth inhibition of human HCT116 cells; format: functional, cell-based; in short: as §1
HCT-15 [12] = assay: Antineoplastic activity against human HCT15 cells xenografted in nude BALB/c mouse assessed as inhibition of rate of tumor size at 5 mg/kg, ip 3 times a week for 4 weeks relative to control; format: functional; conditions: HCT-15, ip, 672 h, route intraperitoneal
In short: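 HCT-15 cells (2 × 10^6 in 200 μL medium) implanted subcutaneously in flanks of BALB/c-nu (nu/nu) mice; dosing began at ca. 80 mm3 tumours; groups of five, randomized. 2 or 5 mg/kg given ip three times weekly in ethanol–cremophor–H2O (0.5:0.5:99), vehicle controls; caliper volume (3.14·L·W·H/6) three times weekly for 30 days; Ki-67 immunohistochemistry on tumour sections (1:250, 4 °C overnight, DAB, hematoxylin counterstain).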

HCT-15 [13] = assay: Cell cycle arrest in human HCT15 cells assessed as accumulation at G0/G1 phase at 20 uM after 24 hrs using propidium-iodide staining by flow-cytometry (reference value: 37.0 %); format: functional
Mus musculus = assay: Toxicity in human HCT15 cells xenografted nude BALB/c mouse assessed as body weight changes at 2 to 5 mg/kg, ip administered 3 times a week for 4 weeks measured after 9 to 30 days; format: organism-based, HCT-15; design: route intraperitoneal; conditions: in vivo
In short: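 HCT-15 cells (2 × 10^6) were injected subcutaneously into the flank of BALB/c-nu (nu/nu) mice. Dosing began once tumours reached ca. 80 mm3, with mice randomised to groups of five. Compound (2 or 5 mg/kg) in ethanol-cremophor-H2O (0.5:0.5:99) was given ip three times weekly for four weeks. Controls received equal-volume vehicle. Body weight was monitored over the testing period, with tumour measurements over 30 days.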

HCT-15 [14] = assay: Cell cycle arrest at M phase in human HCT15 cells assessed as decrease in cyclin B1 level at 5 to 20 uM after 12 to 24 hrs by Western blot analysis; format: functional, cell-based; in short: as §3
HCT-15 [15] = assay: Cytotoxicity against human HCT15 cells assessed as morphological changes with distinct rounded shapes and detachment at 5 to 20 uM by phase-contrast microscopy; format: functional, cell-based; conditions: TDE = time-dependent effect
In short: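 HCT-15 cells treated with 0–20 μM for 12 and 24 h, vehicle-treated controls; morphology examined and photographed under phase-contrast microscope.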

HCT-15 [16] = assay: Cell cycle arrest in human HCT15 cells assessed as accumulation at G0/G1 phase at 10 uM after 12 hrs using propidium-iodide staining by flow-cytometry (reference value: 44.4 %); format: functional
HCT-15 [17] = assay: Cell cycle arrest in human HCT15 cells assessed as accumulation at G2/M phase at 5 uM after 12 hrs using propidium-iodide staining by flow-cytometry (reference value: 15.7 %); format: functional
HCT-15 [18] = assay: Cell cycle arrest at G0/G1 phase in human HCT15 cells assessed as suppression of Rb ser807/811 phosphorylation at 5 to 20 uM after 12 to 24 hrs by Western blot analysis; format: functional, cell-based; in short: as §3
HCT-15 [19] = assay: Cell cycle arrest in human HCT15 cells assessed as change in PCNA level at 5 to 20 uM after 12 to 24 hrs by Western blot analysis
HCT-15 [20] = assay: Cell cycle arrest in human HCT15 cells assessed as accumulation at sub-G1 phase at 5 uM after 24 hrs using propidium-iodide staining by flow-cytometry (reference value: 6.5 %); format: functional

## C[C@H]1CC[C@@]2(OC1)O[C@H]1C[C@H]3[C@@H]4CC[C@@H]5C[C@@H](O[C@@H]6O[C@H](CO)[C@H](O)[C@H](O)[C@H]6O[C@@H]6O[C@H](CO)[C@@H](O)[C@H](O)[C@H]6O)CC[C@]5(C)[C@H]4CC[C@]3(C)[C@H]1[C@@H]2C [TIMOSAPONIN AIII]
SW-620
  IC50: 11.1 µM
HCT-15 [1]
  Activity: 41.8%
HCT-15 [2]
  Activity: Active
HCT-15 [3]
  IC50: 6.1 µM
HCT-15 [4]
  Activity: Active
HCT-15 [5]
  Activity: Active
HCT-15 [6]
  Activity: Active
HCT-15 [7]
  Activity: Active
HT-29
  IC50: 10.3 µM
HCT-15 [8]
  Activity: Active
HCT-15 [9]
  Activity: Active
HCT-15 [10]
  Activity: Active
HCT-15 [11]
  Activity: inactive
HCT-116
  IC50: 5.5 µM
HCT-15 [12]
  inhibition in vivo at 5 mg/kg: 37.3%
HCT-15 [13]
  Activity: 43.4%
Mus musculus
  Activity: Non-toxic
HCT-15 [14]
  Activity: Active
HCT-15 [15]
  Activity: tde
HCT-15 [16]
  Activity: 43.2%
HCT-15 [17]
  Activity: 20.5%
HCT-15 [18]
  Activity: Active
HCT-15 [19]
  Activity: inactive
HCT-15 [20]
  Activity: 7.2%
